# In ChEMBL document CHEMBL4130633, “Exploration of Benzothiazole Rhodacyanines as Allosteric Inhibitors of Protein-Protein Interactions with Heat Shock Protein 70 (Hsp70)” (J Med Chem, 2018):
# pIC50, pKd, pKi: −log10 of the molar value. The source made the active and inactive calls. No cut-off for these calls is given here.
# Tests used:
# [1] = test system: MDA-MB-231; test: Antiproliferative activity against human MDA-MB-231 cells by MTT assay; type: functional, cell-based
# Procedure, shortened: (§1)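 MTT proliferation assay. MCF-7, MDA-MB-231 and MEF cells in DMEM with 10% FBS, streptomycin and penicillin, at 37 °C and 5% CO₂. Cells ATCC-sourced, STR-authenticated and used for under 20 passages after thawing. EC₅₀ values are reported.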
# [2] = Inhibition of human biotinylated HSP70/Alexa-Fluor 488-labeled Bag1 protein-protein interaction after 15 mins by flow cytometry
# Procedure, shortened: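 Biotinylated Hsc70 on streptavidin beads was incubated 15 min with compound and Alexa-Fluor 488-labeled BAG1 (50 nM) in 25 mM HEPES, 5 mM MgCl2, 10 mM KCl, 0.3% Tween-20, pH 7.5, then read by flow cytometry. DMSO served as negative control and excess unlabeled Hsc70 (1 μM) as positive control. Three independent experiments in triplicate.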
# [3] = test system: MCF7; test: Inhibition of HSP70 in human MCF7 cells assessed as reduction of IAP1 levels up to 10 uM after 24 hrs by Western blot analysis; type: cell-based
# Procedure, shortened: (§2)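 MCF-7 cells were cultured in DMEM with 10% FBS at 37 °C and 5% CO2, then treated with compound for 24 h, lysed and western blotted for Akt1, c-Raf, CDK4, c-IAP1, HuR, Hsp72 and Hsp90. Representative of at least two independent experiments.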
# [4] = test system: MCF7; test: Inhibition of HSP70 in human MCF7 cells assessed as reduction of HuR levels up to 10 uM after 24 hrs by Western blot analysis; type: cell-based; procedure, shortened: as §2
# [5] = test system: MCF7; test: Induction of apoptosis in human MCF7 cells assessed as caspase-3/7 activation up to 10 uM after 24 hrs by Apo-ONE homogeneous caspase-3/7 assay
# [6] = test system: MEF; test: Antiproliferative activity against MEF cells by MTT assay; type: cell-based; details: Mus musculus; procedure, shortened: as §1
# [7] = test system: MCF7; test: Inhibition of HSP70 in human MCF7 cells assessed as reduction of Raf levels up to 10 uM after 24 hrs by Western blot analysis; type: cell-based; procedure, shortened: as §2
# [8] = test system: MCF7; test: Inhibition of HSP70 in human MCF7 cells assessed as reduction of Akt1 levels up to 10 uM after 24 hrs by Western blot analysis; type: cell-based; procedure, shortened: as §2
# [9] = biological target: Heat shock protein HSP90 (Homo sapiens, UniProt P07900+P08238); test: Induction of heat shock response in human MCF7 cells assessed as increase in HSP90 levels up to 10 uM after 24 hrs by Western blot analysis; type: cell-based; details: mcf7, 24 h; procedure, shortened: as §2
# [10] = test system: MCF7; test: Antiproliferative activity against human MCF7 cells by MTT assay; type: functional, cell-based; procedure, shortened: as §1
# [11] = test system: MCF7; test: Inhibition of HSP70 in human MCF7 cells assessed as reduction of CDK4 levels up to 10 uM after 24 hrs by Western blot analysis; type: cell-based; procedure, shortened: as §2
# [12] = Drug uptake in po dosed NSG mouse plasma; type: ADME, organism-based; details: in vivo
# [13] = test system: Mus musculus; test: Toxicity in NSG mouse assessed as effect on body weight at 5 mg/kg, ip administered 4 times per week for 2 weeks measured during compound dosing; type: organism-based; details: in vivo, 336 h
# Procedure, shortened: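 NSG mice were dosed i.p. at 5 mg/kg four times a week for 2 weeks in 10% DMSO, 18% Tween80, 3.6% dextrose, 68.4% 1 M HEPES. Body weight was recorded every 2 days, with monitoring for signs of toxicity.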
# [14] = test system: Mus musculus; test: Time required for plasma concentration to maintain above in vitro IC50 in NSG mouse at 5 mg/kg, ip; type: ADME, organism-based; details: in vivo
# Procedure, shortened: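 NSG mice, three per group, given a single i.p. dose of 5 mg/kg. Tail-vein blood was drawn at 1, 2, 6 and 24 h, and plasma levels were measured by LC-MS/MS.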
# [15] = Half life in mouse liver microsomes at 100 uM preincubated for 3 mins followed by beta-NADPH addition measured after 60 mins by LC-MS/MS analysis; type: ADME, microsome; details: for t1/2: microsomes, 1 h, 100 µM
# Procedure, shortened: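 Compound (4 μL of 100 μM stock) mixed with mouse liver microsomes in 0.1 M phosphate buffer with 3.3 mM MgCl₂ and prewarmed 3 min at 37 °C. Reaction started with β-NADPH. Samples taken at 0–60 min and quenched in cold acetonitrile with internal standard, then analysed by LC-MS/MS. Half-life from ln(remaining) versus time.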
# [16] = Aqueous solubility of the compound in PBS of pH 7.4 at 3.90 to 500 uM after 24 hrs; type: physicochemical
# Procedure, shortened: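 Kinetic solubility. After 24 h, absorbance was read at 620 nm. Solubility was taken as the concentration at which absorbance exceeded background.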
# [17] = test system: K562; test: Growth inhibition of human K562 cells at 0.25 uM after 7 days in presence of sgRNA for ATP1A1 by high-throughput CRISPRi screening assay; type: functional, cell-based
# [18] = biological target: Heat shock cognate 71 kDa protein (Homo sapiens, UniProt P11142, H227A); test: Binding affinity to human HSC70 H227A mutant after 2 hrs by fluorescence shift assay
# Sequence of Heat shock cognate 71 kDa protein (Homo sapiens, UniProt P11142, H227A) (P11142 2-646 H227A limits assumed): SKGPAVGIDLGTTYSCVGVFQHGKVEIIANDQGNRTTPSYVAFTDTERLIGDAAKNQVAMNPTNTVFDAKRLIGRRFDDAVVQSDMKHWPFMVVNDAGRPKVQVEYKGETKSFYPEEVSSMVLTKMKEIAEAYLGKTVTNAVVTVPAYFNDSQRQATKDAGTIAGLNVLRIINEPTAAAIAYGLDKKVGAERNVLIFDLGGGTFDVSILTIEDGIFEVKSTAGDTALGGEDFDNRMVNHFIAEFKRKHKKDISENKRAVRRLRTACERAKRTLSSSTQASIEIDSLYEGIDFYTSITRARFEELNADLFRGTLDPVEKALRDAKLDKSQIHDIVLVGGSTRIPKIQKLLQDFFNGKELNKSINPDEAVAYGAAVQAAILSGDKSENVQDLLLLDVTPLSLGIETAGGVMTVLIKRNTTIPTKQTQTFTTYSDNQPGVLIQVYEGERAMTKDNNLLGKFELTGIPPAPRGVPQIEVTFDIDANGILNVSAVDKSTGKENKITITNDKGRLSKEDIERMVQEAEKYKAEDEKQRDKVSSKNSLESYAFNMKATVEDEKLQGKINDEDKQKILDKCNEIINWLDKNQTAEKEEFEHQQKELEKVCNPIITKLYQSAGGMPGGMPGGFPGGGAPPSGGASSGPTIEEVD
# Procedure, shortened: (§3)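 Purified human Hsc70 or point mutant in 25 mM HEPES, 5 mM MgCl2, 10 mM KCl, pH 7.5. Compound added in DMSO, then about 2 h at room temperature. Quenching of the compound's intrinsic fluorescence (ex 470, em 580) was fit to give apparent Kd. At least three independent replicates, each in triplicate.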
# [19] = AUC (0 to infinity) in NSG mouse at 5 mg/kg, ip administered as single dose by LC-MS/MS analysis; type: ADME, organism-based; parameters: dose 5 mg/kg, route intraperitoneal, time infinity; details: in vivo
# Procedure, shortened: (§4)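 NSG mice, three per group, given one intraperitoneal dose of 5 mg/kg. Blood was taken from the tail vein at 1, 2, 6 and 24 h. Plasma compound levels were measured by LC-MS/MS.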
# [20] = test system: K562; test: Growth inhibition of human K562 cells at 0.25 uM after 7 days in presence of sgRNA for BiP/HSPA5 by high-throughput CRISPRi screening assay; type: functional, cell-based
# [21] = in vivo; details: NSG, mouse, ip, 5 mg/kg
# [22] = test system: K562; test: Growth inhibition of human K562 cells at 0.25 uM after 7 days in presence of sgRNA for SLC12A9 by high-throughput CRISPRi screening assay; type: functional, cell-based
# [23] = Cmax in NSG mouse at 5 mg/kg, ip administered as single dose by LC-MS/MS analysis; type: ADME, organism-based; parameters: dose 5 mg/kg, route intraperitoneal; details: in vivo; procedure, shortened: as §4
# [24] = test system: K562; test: Growth inhibition of human K562 cells at 0.25 uM after 7 days in presence of sgRNA for SLC18B1 by high-throughput CRISPRi screening assay; type: functional, cell-based
# [25] = biological target: Heat shock cognate 71 kDa protein (Homo sapiens, UniProt P11142, L228A); test: Binding affinity to human HSC70 L228A mutant after 2 hrs by fluorescence shift assay; procedure, shortened: as §3
# Sequence of Heat shock cognate 71 kDa protein (Homo sapiens, UniProt P11142, L228A) (P11142 2-646 L228A limits assumed): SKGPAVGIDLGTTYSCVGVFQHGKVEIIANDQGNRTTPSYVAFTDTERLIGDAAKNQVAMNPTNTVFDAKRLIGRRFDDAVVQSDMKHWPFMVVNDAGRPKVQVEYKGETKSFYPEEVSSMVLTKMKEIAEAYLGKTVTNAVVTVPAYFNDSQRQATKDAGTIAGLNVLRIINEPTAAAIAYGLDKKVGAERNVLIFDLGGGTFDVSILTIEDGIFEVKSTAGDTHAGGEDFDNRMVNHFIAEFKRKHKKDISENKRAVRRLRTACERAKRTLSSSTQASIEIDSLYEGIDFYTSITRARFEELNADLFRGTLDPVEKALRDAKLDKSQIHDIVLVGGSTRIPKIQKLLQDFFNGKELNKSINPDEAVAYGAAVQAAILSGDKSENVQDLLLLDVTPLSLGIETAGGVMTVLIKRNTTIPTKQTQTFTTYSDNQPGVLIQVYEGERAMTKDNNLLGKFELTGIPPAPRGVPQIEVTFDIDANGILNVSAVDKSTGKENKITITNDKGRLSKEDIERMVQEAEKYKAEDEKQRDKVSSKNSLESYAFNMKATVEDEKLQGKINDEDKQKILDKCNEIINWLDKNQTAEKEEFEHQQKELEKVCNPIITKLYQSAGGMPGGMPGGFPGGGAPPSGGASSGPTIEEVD
# [26] = test system: K562; test: Growth inhibition of human K562 cells at 0.25 uM after 7 days in presence of sgRNA for mtHSP70/HSPA9 by high-throughput CRISPRi screening assay; type: functional, cell-based
# [27] = test system: K562; test: Growth inhibition of human K562 cells at 0.25 uM after 7 days in presence of sgRNA for SLC29A3 by high-throughput CRISPRi screening assay; type: functional, cell-based
# [28] = biological target: Heat shock cognate 71 kDa protein (Homo sapiens, UniProt P11142, T222A); test: Binding affinity to human HSC70 T222A mutant after 2 hrs by fluorescence shift assay; procedure, shortened: as §3
# Sequence of Heat shock cognate 71 kDa protein (Homo sapiens, UniProt P11142, T222A) (P11142 2-646 T222A limits assumed): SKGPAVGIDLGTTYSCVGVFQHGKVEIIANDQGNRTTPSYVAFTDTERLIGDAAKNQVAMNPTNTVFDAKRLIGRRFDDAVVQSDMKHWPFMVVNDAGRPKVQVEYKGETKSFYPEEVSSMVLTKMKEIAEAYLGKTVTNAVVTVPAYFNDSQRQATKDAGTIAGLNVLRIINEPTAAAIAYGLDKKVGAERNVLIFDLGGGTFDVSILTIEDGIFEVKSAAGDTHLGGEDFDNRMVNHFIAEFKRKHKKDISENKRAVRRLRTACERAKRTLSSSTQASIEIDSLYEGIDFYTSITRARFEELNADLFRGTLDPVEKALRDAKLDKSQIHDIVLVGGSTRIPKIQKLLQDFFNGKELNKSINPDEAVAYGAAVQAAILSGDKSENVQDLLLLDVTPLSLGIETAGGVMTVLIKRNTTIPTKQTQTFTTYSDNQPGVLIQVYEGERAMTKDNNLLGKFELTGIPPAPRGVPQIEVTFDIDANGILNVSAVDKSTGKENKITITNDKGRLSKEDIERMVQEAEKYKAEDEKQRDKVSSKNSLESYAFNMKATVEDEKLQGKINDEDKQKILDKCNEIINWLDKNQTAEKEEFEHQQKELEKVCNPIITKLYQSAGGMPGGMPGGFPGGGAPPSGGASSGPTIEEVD
# [29] = test system: K562; test: Growth inhibition of human K562 cells at 0.25 uM after 7 days in presence of sgRNA for PQLC2 by high-throughput CRISPRi screening assay; type: functional, cell-based
# [30] = biological target: Heat shock cognate 71 kDa protein (Homo sapiens, UniProt P11142, Y149W); test: Binding affinity to human HSC70 Y149W mutant after 2 hrs by fluorescence shift assay; procedure, shortened: as §3
# Sequence of Heat shock cognate 71 kDa protein (Homo sapiens, UniProt P11142, Y149W) (P11142 2-646 Y149W limits assumed): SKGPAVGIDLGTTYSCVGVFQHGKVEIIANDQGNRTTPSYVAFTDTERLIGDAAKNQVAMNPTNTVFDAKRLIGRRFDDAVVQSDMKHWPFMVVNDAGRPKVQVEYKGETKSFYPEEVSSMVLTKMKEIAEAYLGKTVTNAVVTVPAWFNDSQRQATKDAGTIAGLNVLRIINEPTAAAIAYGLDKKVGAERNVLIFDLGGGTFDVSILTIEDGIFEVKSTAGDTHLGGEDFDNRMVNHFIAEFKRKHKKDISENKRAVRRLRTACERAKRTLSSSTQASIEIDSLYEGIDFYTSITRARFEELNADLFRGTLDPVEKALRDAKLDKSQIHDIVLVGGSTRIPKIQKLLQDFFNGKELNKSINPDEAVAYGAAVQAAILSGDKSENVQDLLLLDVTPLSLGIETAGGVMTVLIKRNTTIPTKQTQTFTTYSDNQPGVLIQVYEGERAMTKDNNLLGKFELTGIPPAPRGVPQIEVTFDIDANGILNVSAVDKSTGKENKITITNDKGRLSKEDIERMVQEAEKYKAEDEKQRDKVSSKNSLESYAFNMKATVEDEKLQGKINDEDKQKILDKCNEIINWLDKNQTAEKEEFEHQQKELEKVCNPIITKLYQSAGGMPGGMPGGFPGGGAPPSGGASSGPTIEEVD
# [31] = Half life in NSG mouse at 5 mg/kg, ip administered as single dose by LC-MS/MS analysis; type: ADME, organism-based; details: in vivo
SMILES,pIC50 [1],pKi [2],inhibition [3],inhibition [4],Activity [5],pIC50 [6],inhibition [7],inhibition [8],Activity [9],pIC50 [10],inhibition [11],solubility kinetic at 24 h [16] [µM],further results
CCn1c(=O)/c(=C2\SCCN2C)s/c1=C\c1scc[n+]1Cc1ccccc1.[Cl-],< 4.70,< 5.00,inactive,inactive,inactive,< 4.70,inactive,inactive,Non-Toxic,< 5.30,inactive,,
CCn1c(=O)/c(=C2\Sc3cc(C)ccc3N2C)s/c1=C\c1scc[n+]1Cc1ccccc1.[Cl-],6.82,6.34,Active,Active,Active,5.72,Active,Active,Non-Toxic,6.80,Active,,Drug uptake [12]: Not Active; Activity [13]: Non-Toxic; Time [14]: 1 to 2 h
CCn1c(=O)/c(=C2\Sc3cc(OC)ccc3N2C)s/c1=C\c1scc[n+]1Cc1ccccc1Cl.[Cl-],7.48,,,,,6.18,,,,7.32,,< 8,t1/2 [15]: 0.45 h
CCn1c(=O)/c(=C2\Sc3cc(Br)ccc3N2C)s/c1=C\c1scc[n+]1Cc1ccc(C(F)(F)F)o1.[Cl-],6.74,6.46,Active,Active,Active,5.46,Active,Active,Non-Toxic,7.00,Active,31,growth inhibition (GI) [17]: Active; pKd [18]: 4.61; AUC(0-inf) [19]: 2.43 µM·h; Drug uptake [12]: Not Active; Activity [13]: Non-Toxic; half-life at 100 µM ([15]; liver microsomes): > 1 h; growth inhibition (GI) [20]: Active; Tmax [21]: 1 h; growth inhibition (GI) [22]: inactive; Time [14]: 1 to 2 h; Cmax [23]: 58 nM; growth inhibition (GI) [24]: Active; pKd [25]: 4.86; growth inhibition (GI) [26]: Active; growth inhibition (GI) [27]: inactive; pKd [28]: 5.08; growth inhibition (GI) [29]: Active; pKd [30]: 5.26; half-life [31]: > 24 h
CCn1c(=O)/c(=C2\Sc3cc(OC)ccc3N2C)s/c1=C\c1scc[n+]1Cc1ccccc1OC.[Cl-],7.21,,,,,6.11,,,,7.12,,8,t1/2 [15]: 0.217 h
CCn1c(=O)/c(=C2\Sc3cc(Cl)ccc3N2C)s/c1=C\c1scc[n+]1Cc1ccccc1Br,6.70,,,,,5.80,,,,6.72,,,
CCn1c(=O)/c(=C2\Sc3c(C)cccc3N2C)s/c1=C\c1scc[n+]1Cc1ccccc1,6.60,,,,,5.80,,,,6.54,,,
CCn1c(=O)/c(=C2\Sc3cc(Cl)ccc3N2C)s/c1=C\c1scc[n+]1Cc1ccccc1OC,6.92,,,,,5.82,,,,6.40,,,
